According to ChEMBL document CHEMBL1134229 (Bioorg Med Chem Lett, 2001):

Columns and labels:
[1] = target: T1, Somatostatin receptor type 4 (Homo sapiens, UniProt P31391); experiment: Inhibitory constant on human somatostatin receptor 4
How it was run: (§1)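 Competition binding against [¹²⁵I-Tyr¹¹]SRIF-14 on membranes from CHO-K1 cells stably expressing each human SRIF receptor subtype. Method adapted from Shimon et al. Ki is reported.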

[2] = target: T2, Somatostatin receptor type 3 (Homo sapiens, UniProt P32745); experiment: Inhibitory constant on human somatostatin receptor type 3; how it was run: as §1
[3] = target: T3, Somatostatin receptor type 2 (Homo sapiens, UniProt P30874); experiment: (§2) Inhibitory constant on human Somatostatin receptor type 2; format: single protein; how it was run: as §1
[4] = target: Somatostatin receptor type 1 (Homo sapiens, UniProt P30872); experiment: Inhibitory constant on human Somatostatin receptor type 1; how it was run: as §1
[5] = target: T4, Somatostatin receptor type 5 (Homo sapiens, UniProt P35346); experiment: Inhibitory constant on human somatostatin receptor 5; how it was run: as §1
[6] = target: T4, Somatostatin receptor type 5; experiment: Inhibitory constant on human Somatostatin receptor type 5; how it was run: as §1
[7] = target: T2, Somatostatin receptor type 3; experiment: Inhibitory constant on human Somatostatin receptor type 3; how it was run: as §1
[8] = target: T1, Somatostatin receptor type 4; experiment: Inhibitory constant on human Somatostatin receptor type 4; how it was run: as §1
[9] = target: T3, Somatostatin receptor type 2; experiment: as §2; how it was run: as §1
[10] = target: T4, Somatostatin receptor type 5; experiment: Agonist activity on human somatostatin receptor 5; format: functional
How it was run: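 Confluent CHO-K1 cells expressing human sst₅ were washed in RPMI 1640 with 0.2% BSA at 37 °C, then preincubated 5 min with isobutylmethylxanthine. Cells were then incubated 20 min at 37 °C with forskolin plus increasing agonist concentrations.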

Chain of Somatostatin receptor type 1 (P30872 whole entry): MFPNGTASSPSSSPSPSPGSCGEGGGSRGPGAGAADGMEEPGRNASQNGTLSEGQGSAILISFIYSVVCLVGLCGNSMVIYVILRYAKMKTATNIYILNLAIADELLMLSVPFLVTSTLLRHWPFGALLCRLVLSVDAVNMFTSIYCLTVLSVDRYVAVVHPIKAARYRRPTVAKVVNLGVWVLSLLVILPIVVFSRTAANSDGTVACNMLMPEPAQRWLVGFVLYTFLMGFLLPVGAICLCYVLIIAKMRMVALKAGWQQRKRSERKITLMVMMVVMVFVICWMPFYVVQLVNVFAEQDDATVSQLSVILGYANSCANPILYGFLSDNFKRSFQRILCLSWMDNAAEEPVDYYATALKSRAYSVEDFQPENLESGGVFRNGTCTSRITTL
T2 sequence (P32745 whole entry): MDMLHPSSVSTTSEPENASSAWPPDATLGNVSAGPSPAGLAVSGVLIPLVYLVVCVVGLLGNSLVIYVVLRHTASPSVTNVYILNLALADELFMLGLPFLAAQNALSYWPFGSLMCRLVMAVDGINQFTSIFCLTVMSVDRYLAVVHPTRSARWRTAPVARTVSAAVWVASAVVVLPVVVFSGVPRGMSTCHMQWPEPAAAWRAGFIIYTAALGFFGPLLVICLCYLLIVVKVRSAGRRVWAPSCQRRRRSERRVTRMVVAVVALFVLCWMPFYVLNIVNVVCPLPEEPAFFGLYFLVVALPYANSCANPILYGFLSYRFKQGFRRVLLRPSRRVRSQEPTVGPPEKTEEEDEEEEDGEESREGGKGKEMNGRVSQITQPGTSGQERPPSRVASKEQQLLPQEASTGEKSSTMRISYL
T1 sequence (P31391 whole entry): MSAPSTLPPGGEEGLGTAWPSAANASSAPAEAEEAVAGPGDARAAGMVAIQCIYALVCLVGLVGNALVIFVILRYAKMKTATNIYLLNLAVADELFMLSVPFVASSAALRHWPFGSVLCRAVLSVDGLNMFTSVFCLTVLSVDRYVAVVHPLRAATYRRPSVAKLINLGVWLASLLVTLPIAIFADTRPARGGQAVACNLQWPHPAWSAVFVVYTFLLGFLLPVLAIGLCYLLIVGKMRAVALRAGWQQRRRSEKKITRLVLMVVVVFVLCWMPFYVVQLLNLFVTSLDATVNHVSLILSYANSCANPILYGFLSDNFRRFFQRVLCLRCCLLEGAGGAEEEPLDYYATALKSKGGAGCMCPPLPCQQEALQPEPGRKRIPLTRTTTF
T4 sequence (P35346 whole entry): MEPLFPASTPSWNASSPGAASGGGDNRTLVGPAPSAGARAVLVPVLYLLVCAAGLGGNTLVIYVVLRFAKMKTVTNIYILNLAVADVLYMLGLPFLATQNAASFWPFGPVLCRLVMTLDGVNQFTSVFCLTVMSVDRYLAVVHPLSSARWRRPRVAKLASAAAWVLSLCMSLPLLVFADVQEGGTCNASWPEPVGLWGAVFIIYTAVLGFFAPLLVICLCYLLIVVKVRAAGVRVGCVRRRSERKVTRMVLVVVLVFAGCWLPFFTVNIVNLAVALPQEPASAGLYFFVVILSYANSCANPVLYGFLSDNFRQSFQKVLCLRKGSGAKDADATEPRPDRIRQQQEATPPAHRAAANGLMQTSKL
T3 sequence (P30874 whole entry): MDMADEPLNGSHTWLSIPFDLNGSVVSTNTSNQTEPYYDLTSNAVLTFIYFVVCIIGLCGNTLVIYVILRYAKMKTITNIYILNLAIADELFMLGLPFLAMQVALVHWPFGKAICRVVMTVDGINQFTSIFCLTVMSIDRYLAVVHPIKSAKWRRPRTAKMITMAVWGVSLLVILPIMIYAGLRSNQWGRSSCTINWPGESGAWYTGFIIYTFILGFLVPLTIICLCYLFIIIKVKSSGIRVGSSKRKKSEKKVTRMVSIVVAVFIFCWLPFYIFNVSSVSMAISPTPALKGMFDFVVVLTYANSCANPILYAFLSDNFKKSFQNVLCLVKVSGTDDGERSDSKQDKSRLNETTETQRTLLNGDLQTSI

Row | SMILES | Ki [1] | Ki [2] | Ki [3] | Ki [4] | Ki [5] | Ki [6] | Ki [7] | Ki [8] | Ki [9] | EC50 [10]
1 | CC(C)(C(=O)NCCc1c[nH]c2ccccc12)c1cn2cc(-c3csc4ccccc34)nc(CCCN)c2n1 | > 10 µM | 10 µM | 3.2 µM | 4 µM | 2300 nM |  |  |  |  | 
2 | CC(C)(C(=O)NCCN)c1cn2c(n1)C(Cc1c[nH]c3ccccc13)N=C(Cc1ccccc1)C2 (stereo unspecified) |  |  |  | > 10 µM |  | > 1000 nM | > 10 µM | > 10 µM | > 10 µM | 
3 | NCCCc1nc(-c2cccc([N+](=O)[O-])c2)cn2cc(-c3ccccc3)nc12 | > 10 µM | 2.5 µM | 7.9 µM | 3.4 µM | 430 nM |  |  |  |  | 
4 | CC(C)(C(=O)NC1CCCCC1)c1cn2cc(-c3csc4ccccc34)nc(CCCN)c2n1 | > 10 µM | 3.7 µM | 9.5 µM | 9.7 µM | 360 nM |  |  |  |  | 1600 nM
5 | CC(C)(C(=O)NCCc1c[nH]c2ccccc12)c1cn2cc(Cc3ccccc3)nc(CCCN)c2n1 | 7.2 µM | 1.2 µM | 8.6 µM | 4.6 µM | 1200 nM |  |  |  |  | 
6 | CCCCNC(=O)C(C)(C)c1cn2cc(-c3csc4ccccc34)nc(CCCN)c2n1 | > 10 µM | 8.9 µM | > 10 µM | > 10 µM | 540 nM |  |  |  |  | 

More lines, now with the values ahead:

Row | Ki [1] | Ki [2] | Ki [3] | Ki [4] | Ki [5] | Ki [6] | Ki [7] | Ki [8] | Ki [9] | EC50 [10] | SMILES
7 |  |  |  | > 5 µM |  | > 5000 nM | > 5 µM | > 5 µM | > 5 µM |  | c1ccc(Cc2nc(-c3ccccc3)cn3cc(-c4ccccc4)nc23)cc1
8 | > 5 µM | > 5 µM | > 5 µM | > 5 µM | > 5000 nM |  |  |  |  |  | NCCCc1nc(-c2ccccc2)cn2cc(-c3ccccc3)nc12
9 | 7.2 µM | 1.7 µM | 2.1 µM | 2.9 µM | 600 nM |  |  |  |  |  | NCCCc1nc(-c2csc3ccccc23)cn2cc(-c3ccccc3)nc12
10 | > 10 µM | 3.1 µM | 6 µM | 3.3 µM | 790 nM |  |  |  |  |  | NCCCc1nc(-c2c[nH]c3ccccc23)cn2cc(-c3ccccc3)nc12
